ChEMBL document CHEMBL1124035, “1-Amino-substituted 4-methyl-5H-pyrido[4,3-b]indoles (gamma-carbolines) as tricyclic analogues of ellipticines: a new class of antineoplastic agents” (1988)

Key:
Mus musculus [1] = experiment: Survivors at day 30 when a dose of 20 mg/kg to P388 leukemia model; 0/10; type: functional
Mus musculus [2] = experiment: Weight change in g when a dose of 2.5 mg/kg administered intraperitoneally in B-16 melanoma infected mice; type: functional; settings: route intraperitoneal
How it was run: (§1)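 Hybrid BDF1 mice were inoculated ip at D0 with 0.5 mL of B16 melanoma homogenate (1 g tumor in 10 mL physiological serum). Drug was given ip daily on days 1-9, with cis-platinum 0.5 mg/kg as positive control on the same schedule.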

Mus musculus [3] = experiment: Survivors at day 60 when a dose of 2.5 mg/kg to B16 melanoma infected mice; 0/10; type: functional
Mus musculus [4] = experiment: Antitumor activity against P388 leukemia in mice at a dose of 15 mg/kg administered intraperitoneally for 5 days; type: functional; settings: route intraperitoneal
How it was run: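 CDF1 hybrid male or female mice, 10 per group, were inoculated ip with 10^6 viable P388 cells on day 0. Drugs in distilled water were given ip (0.1 mL/10 g body weight) daily D1-5. Vehicle, 5-fluorouracil and BD 84 were given the same way. T/C = median survival day of treated / controls × 100; T/C > 128% was significant; cures counted at D60.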

Mus musculus [5] = experiment: Median survival day in B16 melanoma cell line when a dose of 20 mg/kg administered intraperitoneally to mice; type: functional; settings: route intraperitoneal
How it was run: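 B16 melanoma in hybrid BD F1 mice. At D0 each mouse was inoculated ip with 0.5 mL of homogenate made from 1 g of tumour in 10 mL of physiological serum. Compounds were given ip daily at the stated doses for 9 days (D1-9), with cis-platinum 0.5 mg/kg under the same schedule as positive control.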

Mus musculus [6] = experiment: Antitumor activity against P388 cells at a dose of 10 mg/kg administered intraperitoneally P388 Leukemia model; type: functional; settings: route intraperitoneal
How it was run: (§2)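 Mice were inoculated ip with 10^6 P388 leukemia cells at D0, then given a single ip drug dose on D1. Weight change was recorded. T/C % = median survival day of treated / controls × 100; survivors counted at D30; 10 mice per dose group, 20 controls.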

Mus musculus [7] = experiment: Survivors at day 60 when a dose of 30 mg/kg to B16 melanoma infected mice; 0/10; type: functional
Mus musculus [8] = experiment: Survivors at day 60 when a dose of 20 mg/kg to B16 melanoma infected mice; 5/10; type: functional
Mus musculus [9] = experiment: Weight change in g when a dose of 20 mg/kg administered intraperitoneally to P388 leukemia infected mice; type: functional; settings: route intraperitoneal
How it was run: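 P388 model with a single ip dose. Mice (10 per group) were inoculated ip at D0 with 10^6 P388 cells and given one ip drug dose at D1. Body-weight change (g), median survival day, T/C and survivors at D30 were recorded.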

Mus musculus [10] = experiment: Weight change in g when a dose of 100 mg/kg (iv) to P388 leukemia model; type: functional
How it was run: (§3)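 Mice (10 per group) were inoculated ip at D0 with 10^6 P388 leukemia cells and given a single iv dose at D1. Read-outs were weight change (g), median survival day, T/C % versus controls and survivors at D30.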

Mus musculus [11] = experiment: Weight change in g when a dose of 10 mg/kg administered intraperitoneally to B16 melanoma infected mice; type: functional; settings: route intraperitoneal; how it was run: as §1
Mus musculus [12] = experiment: Survivors at day 30 when a dose of 20 mg/kg administered to P388 leukemia model when tested in 10 mice; type: functional
How it was run: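 P388 leukaemia in CDF1 hybrid mice, 10 per group. At D0, 10^6 viable cells were inoculated ip, followed by a single ip dose of drug in distilled water on D1. Weight change, median survival day, T/C (treated/control median survival × 100) and survivors at D30 were recorded. Controls were 20 mice.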

Mus musculus [13] = experiment: Antitumor activity against C38 adenocarcinoma cells at a dose of 50 mg/kg administered intravenously in mice; tumor volume at D38 (T/C); type: functional, MC-38; settings: route intravenous
How it was run: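 Hybrid BD F1 mice, 10 per group, were implanted sc with a standard 3-mm3 C38 colon adenocarcinoma fragment. Drugs were given iv at the stated doses on D1 or on D2 + D9. Read-out was tumor size in treated versus control mice (T/C) at the day stated.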

Mus musculus [14] = experiment: Survivors at day 30 when a dose of 100 mg/kg administered intravenously to P388 (iv) to L1210 leukemia mice model; type: functional
Mus musculus [15] = experiment: Survivors at day D30 when a dose of 20 mg/kg administered intravenously to L1210 leukemia mice model; type: functional; settings: route intravenous
Mus musculus [16] = experiment: […] in C38 adenocarcinoma cell line when a dose of 25 mg/kg administered intravenously in mice; type: functional, MC-38; settings: route intravenous
How it was run: (§4)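 C38 colon adenocarcinoma in hybrid BD F1 mice, 10 per test. A standard 3-mm³ tumour fragment was implanted sc. Drugs were given iv at the stated doses on D1 or on D2 + D9, following the Geran et al. NCI protocol.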

Mus musculus [17] = experiment: Survivors at day 30 when a dose of 5 mg/kg administered to P388 leukemia infected when tested in 10 mice; type: functional
Mus musculus [18] = experiment: Survivors at day D32 when a dose of 50 mg/kg administered intravenously to mice (C38 adenocarcinoma cell lines) when tested in 10 mice; type: functional; settings: route intravenous
How it was run: (§5)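 Hybrid BDF1 mice, 10 per test, were implanted sc with a standard 3-mm³ fragment of C38 colon adenocarcinoma. Drug was given iv either on D1 alone or on D2 and D9. Animals were followed per NCI (Geran) protocol.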

Mus musculus [19] = experiment: Median survival day of L1210 (iv) to L1210 leukemia model when a dose of 20 mg/kg administered intravenously to mice; type: functional
How it was run: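 L1210 leukaemia in CDF1 hybrid male or female mice, 10 per group. At D0, 10^5 viable cells were inoculated ip, followed by a single iv dose on D1. Median survival day was recorded, and T/C was calculated as treated/control median survival × 100.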

Mus musculus [20] = experiment: Weight change in g when a dose of 50 mg/kg intravenous administration to P388 leukemia mice model; type: functional; how it was run: as §3
Mus musculus [21] = experiment: Survivors at day 30 when a dose of 100 mg/kg administered intravenously to P388 leukemia mice model; 1/10; type: functional; settings: route intravenous
How it was run: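 P388 leukaemia in CDF1 hybrid mice, 10 per group. At D0, 10^6 viable cells were inoculated ip, followed by a single iv dose on D1. Weight change, median survival day, T/C (treated/control median survival × 100) and survivors at D30 were recorded.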

Mus musculus [22] = experiment: Antitumor activity against P388 cells at a dose of 80 mg/kg administered intraperitoneally to P388 leukemia model; type: functional; settings: dose 40 mg/kg; route intraperitoneal; in the assay text read “40 mg/kg” for “80 mg/kg”; how it was run: as §2
Mus musculus [23] = experiment: […] in C38 adenocarcinoma cell line when a dose of 75 mg/kg administered intravenously to mice; type: functional, MC-38; settings: route intravenous; how it was run: as §4
Mus musculus [24] = experiment: […] in C38 adenocarcinoma cell line when a dose of 50 mg/kg administered intravenously to mice; type: functional, MC-38; settings: route intravenous; how it was run: as §4
Mus musculus [25] = experiment: Survivors at day D32 when a dose of 75 mg/kg administered intravenously to C38 adenocarcinoma mice models; 10/10; type: functional; settings: route intravenous; how it was run: as §5
Mus musculus [26] = experiment: Antitumor activity against P388 cells at a dose of 40 mg/kg administered intraperitoneally to P388 leukemia model; type: functional; settings: route intraperitoneal; how it was run: as §2
Mus musculus [27] = experiment: In vivo toxicity test on P388 cells at a dose of 50 mg/kg administered intravenously to P388 leukemia mice model; type: functional; settings: route intravenous; how it was run: as §3
Mus musculus [28] = experiment: Survivors at day 30 when a dose of 50 mg/kg administered intravenously to P388 leukemia mice model; 0/10; type: functional; settings: route intravenous

Work on CCN(CC)CCCNc1[nH]cc(C)c2nc3ccc(O)cc3c1-2 yielded a Survivors (Mus musculus [1]) of 0, a Weight change (Mus musculus [2]) of 3.6 g and a Survivors (Mus musculus [3]) of 0. For the same compound, the T/C (Mus musculus [4]) was 208%, the Median survival day (Mus musculus [5]) was 58 and the T/C (Mus musculus [6]) was 129%. For the same compound, the Survivors (Mus musculus [7]) was 0 and the Survivors (Mus musculus [8]) was 5.

In the case of Cc1cnc(NCCCN(C)C)c2c3cc(O)ccc3n(C)c12, the Weight change (Mus musculus [9]) is reported as -2.5 g, the Weight change (Mus musculus [10]) is reported as -0.25 g and the Weight change (Mus musculus [11]) is reported as -1.9 g. The Survivors (Mus musculus [12]) was 1, the Tumor volume (Mus musculus [13]) was 0% and the Survivors (Mus musculus [14]) was 4. It also gave a Survivors (Mus musculus [15]) of 0, a Median tumoral volume (Mus musculus [16]) of 0 cm*3 and a Survivors (Mus musculus [17]) of 0. For the same compound, the Survivors (Mus musculus [18]) was 10 and the Median survival day (Mus musculus [19]) was 14.

Compound CCN(CC)CCCNc1ncc(C)c2c1c1cc(O)ccc1n2C has a Weight change (Mus musculus [20]) of -0.7 g, a Survivors (Mus musculus [21]) of 1 and a T/C (Mus musculus [22]) of 202%. The Median tumoral volume (Mus musculus [23]) was 0.97 cm*3, the Median tumoral volume (Mus musculus [24]) was 1.38 cm*3 and the Survivors (Mus musculus [25]) was 10. It also gave a T/C (Mus musculus [26]) of 202%, a T/C (Mus musculus [27]) of 174% and a Survivors (Mus musculus [28]) of 0.
